Source: ChEMBL document CHEMBL4219177, “Synthesis and evaluation of the antibacterial activities of aryl substituted dihydrotriazine derivatives” (Bioorg Med Chem Lett, 2018)
≈ marks a conversion by molar mass, not a printed value.

What was measured:
Streptococcus mutans = test: Antibacterial activity against Streptococcus mutans 3289 after 24 hrs by two-fold serial dilution method; format: functional; details: Streptococcus mutans, 3289, 24 h
Candida albicans = test: Antifungal activity against Candida albicans 7535 after 24 hrs by two-fold serial dilution method; format: functional; details: Candida albicans, 7535, 24 h
Pseudomonas aeruginosa = test: Antibacterial activity against Pseudomonas aeruginosa 2742 after 24 hrs by two-fold serial dilution method; format: functional; details: Pseudomonas aeruginosa, 2742, 24 h
How it was run: (§1)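 Bacteria grown to mid-log phase in Mueller-Hinton broth, diluted 1000-fold, and inoculated at 10^5 CFU/mL. Compounds were dissolved in DMSO (final ≤0.05%) and two-fold serially diluted. MIC was the lowest concentration giving complete growth inhibition after 24 h at 37 °C, with growth read as absorbance at 650 nm. Each experiment was run three times.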

Escherichia coli = test: Antibacterial activity against Escherichia coli 1924 after 24 hrs by two-fold serial dilution method; format: functional; details: Escherichia coli, 1924, 24 h; how it was run: as §1
Salmonella typhimurium = test: Antibacterial activity against Salmonella typhimurium 2421 after 24 hrs by two-fold serial dilution method; format: functional, Salmonella enterica subsp. enterica serovar Typhimurium; details: Salmonella enterica, 2421, 24 h; how it was run: as §1
Staphylococcus aureus [1] = test: Antibacterial activity against quinolone-resistant Staphylococcus aureus isolate CCARM 3505 after 24 hrs by two-fold serial dilution method; format: functional; details: isolate CCARM 3505, 24 h
How it was run: (§2)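 Broth microdilution MIC. Bacteria were grown to mid-log phase in Mueller-Hinton broth, diluted 1000-fold, and inoculated at 10^5 CFU/mL. Compounds in DMSO (final ≤0.05%) were tested as two-fold serial dilutions from 64 to 0.25. Plates were incubated 24 h at 37 °C and growth read as absorbance at 650 nm. MIC = concentration completely inhibiting growth. Experiments were run three times.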

Staphylococcus aureus [2] = test: Antibacterial activity against methicillin-resistant Staphylococcus aureus isolate CCARM 3167 after 24 hrs by two-fold serial dilution method; format: functional; details: isolate CCARM 3167, 24 h
Staphylococcus aureus [3] = test: Antibacterial activity against Staphylococcus aureus 4220 after 24 hrs by two-fold serial dilution method; format: functional; details: RN4220, 24 h; how it was run: as §2
L02 = test: Cytotoxicity against human L02 cells assessed as growth inhibition after 24 hrs by MTT assay; format: cell-based; details: L02, 24 h

SMILES | MIC (Streptococcus mutans) [µg/mL] | MIC (Candida albicans) [µg/mL] | MIC (Pseudomonas aeruginosa) [µg/mL] | MIC (Escherichia coli) [µg/mL] | MIC (Salmonella typhimurium) [µg/mL] | MIC (Staphylococcus aureus [1]) [µg/mL] | MIC (Staphylococcus aureus [2]) | MIC (Staphylococcus aureus [3]) | IC50 (L02) [µM]
Cc1ccc(COc2ccc3cc(C4N=C(N)NC(N(C)C)=N4)ccc3c2)cc1 (stereo unspecified) | 2 (≈ 5.16 µM) | 4 (≈ 10.3 µM) | 64 (≈ 165 µM) | 2 (≈ 5.16 µM) | 64 (≈ 165 µM) | 2 (≈ 5.16 µM) | 2 µg/mL | 2 µg/mL | 
Cc1ccc(C(=O)/C=C/c2ccc(C3N=C(N)NC(N(C)C)=N3)cc2)c(C)c1 (stereo unspecified) | 32 (≈ 85.2 µM) | 32 (≈ 85.2 µM) | > 64 | 32 (≈ 85.2 µM) | > 64 | 32 (≈ 85.2 µM) | 32 µg/mL | 32 µg/mL | 
CN(C)C1=NC(c2ccc3cc(OCC(=O)c4ccc(Br)cc4)ccc3c2)N=C(N)N1 (stereo unspecified) | 8 (≈ 16.7 µM) | 16 (≈ 33.3 µM) | 64 (≈ 133 µM) | 8 (≈ 16.7 µM) | 64 (≈ 133 µM) | 4 (≈ 8.33 µM) | 8.35 µM | 16.7 µM | 58.7
CN(C)C1=NC(c2ccc(OCC(=O)c3ccccc3)cc2)N=C(N)N1 (stereo unspecified) | > 64 | > 64 | > 64 | > 64 | > 64 | > 64 | > 64 µg/mL | > 64 µg/mL | 
CN(C)C1=NC(c2ccc3cc(OCc4ccc(Br)cc4)ccc3c2)N=C(N)N1 (stereo unspecified) | 1 (≈ 2.21 µM) | 1 (≈ 2.21 µM) | 64 (≈ 141 µM) | 1 (≈ 2.21 µM) | 64 (≈ 141 µM) | 1 (≈ 2.21 µM) | 1 µg/mL | 1 µg/mL | 
CN(C)C1=NC(c2ccc3cc(OCc4cccc(Cl)c4)ccc3c2)N=C(N)N1 (stereo unspecified) | 2 (≈ 4.9 µM) | 1 (≈ 2.45 µM) | 64 (≈ 157 µM) | 1 (≈ 2.45 µM) | 64 (≈ 157 µM) | 1 (≈ 2.45 µM) | 1 µg/mL | 2 µg/mL | 
CN(C)C1=NC(c2ccc(OCc3ccc(F)cc3)cc2)N=C(N)N1 (stereo unspecified) | 64 (≈ 187 µM) | 64 (≈ 187 µM) | > 64 | 64 (≈ 187 µM) | > 64 | 64 (≈ 187 µM) | 32 µg/mL | 64 µg/mL | 
CN(C)C1=NC(c2ccc3cc(OCc4ccc(Cl)cc4)ccc3c2)N=C(N)N1 (stereo unspecified) | 1 (≈ 2.45 µM) | 1 (≈ 2.45 µM) | 64 (≈ 157 µM) | 1 (≈ 2.45 µM) | 64 (≈ 157 µM) | 1 (≈ 2.45 µM) | 1 µg/mL | 1 µg/mL | 
COc1ccccc1C(=O)/C=C/c1ccc(C2N=C(N)NC(N(C)C)=N2)cc1 (stereo unspecified) | 64 (≈ 170 µM) | 32 (≈ 84.8 µM) | > 64 | 64 (≈ 170 µM) | > 64 | 64 (≈ 170 µM) | 64 µg/mL | 64 µg/mL | 
CN(C)C1=NC(c2ccc3cc(OCc4ccccc4Cl)ccc3c2)N=C(N)N1 (stereo unspecified) | 2 (≈ 4.9 µM) | 1 (≈ 2.45 µM) | 64 (≈ 157 µM) | 1 (≈ 2.45 µM) | 64 (≈ 157 µM) | 1 (≈ 2.45 µM) | 1 µg/mL | 2 µg/mL | 
CN(C)C1=NC(c2ccc(OCC(=O)c3ccc(Br)cc3)cc2)N=C(N)N1 (stereo unspecified) | 32 (≈ 74.4 µM) | 32 (≈ 74.4 µM) | > 64 | 64 (≈ 149 µM) | > 64 | 64 (≈ 149 µM) | 32 µg/mL | 32 µg/mL | 
CN(C)C1=NC(c2ccc(/C=C/C(=O)c3ccccc3)cc2)N=C(N)N1 (stereo unspecified) | 32 (≈ 92.1 µM) | 32 (≈ 92.1 µM) | > 64 | 64 (≈ 184 µM) | > 64 | 32 (≈ 92.1 µM) | 32 µg/mL | 32 µg/mL | 
OC(Cn1cncn1)(Cn1cncn1)c1ccc(F)cc1F [FLUCONAZOLE] | 1 (≈ 3.27 µM) |  |  |  |  |  |  |  | 
CN(C)C1=NC(c2ccc(OCc3ccccc3)cc2)N=C(N)N1 (stereo unspecified) | 32 (≈ 98.9 µM) | 32 (≈ 98.9 µM) | > 64 | 32 (≈ 98.9 µM) | > 64 | 32 (≈ 98.9 µM) | 32 µg/mL | 64 µg/mL | 
